PubChem BioAssay
The source made the active and inactive calls.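 How the source made its calls, unless noted: active means viability at or below 10% of carrier control in both of two separate runs; inconclusive means viability at or below 10% in only one of the two runs; inactive means the rest.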

Experiments:
[1] = reducers of endogenous Her2 protein level, primary screen, SKBR3 breast tumor cells, AlphaScreen, ATP viability (AID 461;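 active means Her2 level under about 52% in both replicate screens, with viability over 70% of control, limit read from the data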;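 on Her2 level: lower value means less Her2 protein in the cells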;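 on viability: percent of carrier control wells set as 100% viability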); details: 18-24 h, measured here: SKBR3 viability, ATP luminescence, at 10 µM
[2] = target: Receptor tyrosine-protein kinase erbB-2 (Homo sapiens) (UniProt P04626); experiment: as above; details: 18-24 h, at 10 µM, stronger effect = lower value
Receptor tyrosine-protein kinase erbB-2 (Homo sapiens), sequence (P04626 whole entry, looked up): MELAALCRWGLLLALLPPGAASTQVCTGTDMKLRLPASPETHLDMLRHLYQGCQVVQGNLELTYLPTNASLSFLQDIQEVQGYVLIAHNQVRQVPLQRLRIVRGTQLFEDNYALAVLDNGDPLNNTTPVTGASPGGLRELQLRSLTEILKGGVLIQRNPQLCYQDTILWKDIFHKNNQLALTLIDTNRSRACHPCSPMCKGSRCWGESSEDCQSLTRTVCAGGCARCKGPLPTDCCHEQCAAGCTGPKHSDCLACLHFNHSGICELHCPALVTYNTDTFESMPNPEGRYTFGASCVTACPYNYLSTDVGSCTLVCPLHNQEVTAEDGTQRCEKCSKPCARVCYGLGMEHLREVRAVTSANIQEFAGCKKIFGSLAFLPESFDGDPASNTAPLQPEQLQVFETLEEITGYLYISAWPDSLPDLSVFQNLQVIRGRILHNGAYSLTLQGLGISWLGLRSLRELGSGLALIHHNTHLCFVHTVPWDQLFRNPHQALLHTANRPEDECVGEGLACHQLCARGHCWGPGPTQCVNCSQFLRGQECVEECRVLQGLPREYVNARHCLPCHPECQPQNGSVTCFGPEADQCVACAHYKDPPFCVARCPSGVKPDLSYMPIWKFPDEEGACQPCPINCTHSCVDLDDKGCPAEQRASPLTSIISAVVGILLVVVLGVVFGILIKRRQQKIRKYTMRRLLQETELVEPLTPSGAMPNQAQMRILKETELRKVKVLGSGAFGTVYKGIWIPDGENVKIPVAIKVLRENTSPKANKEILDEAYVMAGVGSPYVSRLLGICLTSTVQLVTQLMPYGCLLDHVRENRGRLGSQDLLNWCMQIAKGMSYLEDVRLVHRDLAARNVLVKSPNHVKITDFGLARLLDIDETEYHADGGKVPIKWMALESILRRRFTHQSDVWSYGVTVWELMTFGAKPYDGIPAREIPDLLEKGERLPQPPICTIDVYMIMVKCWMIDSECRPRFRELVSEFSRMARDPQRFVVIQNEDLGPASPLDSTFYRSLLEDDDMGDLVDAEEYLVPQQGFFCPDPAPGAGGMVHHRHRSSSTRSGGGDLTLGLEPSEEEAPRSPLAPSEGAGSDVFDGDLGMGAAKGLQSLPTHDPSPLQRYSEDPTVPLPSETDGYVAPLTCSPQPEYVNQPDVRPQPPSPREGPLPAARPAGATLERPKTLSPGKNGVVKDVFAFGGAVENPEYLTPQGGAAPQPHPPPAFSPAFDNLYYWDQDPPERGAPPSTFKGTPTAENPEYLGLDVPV

[3] = SK-BR-3 cell growth inhibitors, pilot screen, 24 h, human (AID 572); details: SK-BR-3 viability, CellTiter-Glo luminescence, at 10 µM, stronger effect = lower value;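 further: compound exposure lasted between 18 and 24 h rather than exactly 24 h; 100% = carrier-treated control wells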
[4] = HUVEC growth inhibition – cell-based, human, primary screen (AID 575;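 active means viability at or below 30% in both replicate assays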;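 further: 100% = median of untreated cell wells with 0.1% DMSO on each plate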); details: HUVEC proliferation, CellTiter-Glo luminescence, 72 h; at 10 µM; stronger effect = lower value
Summary of the method: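 material = primary HUVEC, no more than 12 passages | input = 1250 cells per well | controls = vehicle and MePR control wells | measured by = CTG luminescence | times = 72 h compound incubation | format = collagen-coated 384-well format | read-out = % viability vs DMSO wells | doses = single 10 µM dose, 0.1% DMSO, from 5x medium stock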

[5] = growth inhibitors of H69AR lung tumor, primary screen, human, duplicate replicates (AID 580;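 active means viability at or under a set limit in both replicates, limit being median viability minus 3 SD, cut at about 48% in these data, passing the limit was not always enough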;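 further: 100% = mean luminescence of untreated wells and 0% = no signal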); details: H69AR lung tumor cells viability, ATP luminescence, 72 h; at 10 µM; stronger effect = lower value
[6] = reversal of MRP1-mediated doxorubicin resistance, pilot screen, H69AR cells, doxorubicin co-treatment (AID 601;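 active means viability loss from added drug above about 55%, and viability with drug at most 40%, in both replicates, limit read from the data, passing the limit was not always enough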); details: CellTiter-Glo, 72 h, at 10 µM; for differential viability (reversal): stronger effect = higher value
[7] = 384-well plate pilot, post-Golgi transport modulator project, inhibition of yeast transport mutant growth (AID 636; in the data active means inhibition above about 31%); details: absorbance 615 nm, about 18 h, stronger effect = higher value
[8] = growth suppression of yeast trafficking mutant, preliminary HTS, modulators of trafficking downstream of Golgi apparatus project, 1536-format plate, OD 615 nm (AID 637; in the data active means inhibition above about 30%); details: yeast transport mutant growth, absorbance 615 nm, 18 h; stronger effect = higher value
[9] = H69AR cells + 2 uM doxorubicin, measured here: viability with 2 uM doxorubicin, stronger effect = lower value
[10] = H69AR cells, compound alone cytotoxicity

CC(=O)N1CCN(C(C)=O)C1c1ccccc1
viability [1]: 93.5%
Her2 level [2]: 136% (inactive)
viability [3]: 93.5% (inactive)
viability [4]: 77.9% (inactive)
viability [5]: 91.4% (inactive)
differential viability (reversal) ([6]; H69AR cells + 2 uM doxorubicin): 2.34% (inactive)
viability [6, 9]: 89.1%
viability [6, 10]: 91.4%
inhibition [7]: 3.46% (inactive)
inhibition [8]: -7% (inactive)

O=C(OC1CCOC1=O)c1ccc(S(=O)(=O)N2CCCCCC2)cc1 (stereo not given)
viability [1]: 95.5%
Her2 level [2]: 113% (inactive)
viability [3]: 95.5% (inactive)
viability [4]: 95.3% (inactive)
viability [5]: 106% (inactive)
differential viability (reversal) ([6]; H69AR cells + 2 uM doxorubicin): 12.5% (inactive)
viability [6, 9]: 93.6%
viability [6, 10]: 106%
inhibition [7]: 0.26% (inactive)
inhibition [8]: 1.83% (inactive)

OCC#CCSc1nnc(-c2ccccc2Br)o1
viability [1]: 118%
Her2 level [2]: 109% (inactive)
viability [3]: 118% (inactive)
viability [4]: 85.3% (inactive)
viability [5]: 86.2% (inactive)
differential viability (reversal) ([6]; H69AR cells + 2 uM doxorubicin): 5.93% (inactive)
viability [6, 9]: 80.2%
viability [6, 10]: 86.2%
inhibition [7]: 0% (inactive)
inhibition [8]: 4.26% (inactive)

CCC(=O)c1ccc(OC(=O)c2ccc(Br)o2)cc1
viability [1]: 102%
Her2 level [2]: 78.5% (inactive)
viability [3]: 102% (inactive)
viability [4]: 98% (inactive)
viability [5]: 108% (inactive)
differential viability (reversal) ([6]; H69AR cells + 2 uM doxorubicin): 8.45% (inactive)
viability [6, 9]: 99.9%
viability [6, 10]: 108%
inhibition [7]: -4.67% (inactive)
inhibition [8]: 8.2% (inactive)

Cc1c(NC(=O)C(C)OC(=O)C(NC(=O)c2ccco2)C(C)C)c(=O)n(-c2ccccc2)n1C (stereo not given)
viability [1]: 91%
Her2 level [2]: 91.5% (inactive)
viability [3]: 91% (inactive)
viability [4]: 90.9% (inactive)
viability [5]: 91.5% (inactive)
differential viability (reversal) ([6]; H69AR cells + 2 uM doxorubicin): 5.67% (inactive)
viability [6, 9]: 85.8%
viability [6, 10]: 91.5%
inhibition [7]: -6.89% (inactive)
inhibition [8]: -5.5% (inactive)

Cc1oc(-c2ccccc2Cl)nc1CSCC(=O)N1CCCC1
viability [1]: 72%
Her2 level [2]: 86.5% (inactive)
viability [3]: 72% (inactive)
viability [4]: 79.4% (inactive)
viability [5]: 99.5% (inactive)
differential viability (reversal) ([6]; H69AR cells + 2 uM doxorubicin): 14.6% (inactive)
viability [6, 9]: 85%
viability [6, 10]: 99.5%
inhibition [7]: -0.93% (inactive)
inhibition [8]: 6.61% (inactive)

O=C(NC1CCCCC1)n1c(=O)oc2ccc(Cl)cc21
viability [1]: 118%
Her2 level [2]: 92% (inactive)
viability [3]: 118% (inactive)
viability [4]: 94.8% (inactive)
viability [5]: 94.2% (inactive)
differential viability (reversal) ([6]; H69AR cells + 2 uM doxorubicin): 17.5% (inactive)
viability [6, 9]: 76.7%
viability [6, 10]: 94.2%
inhibition [7]: -2.73% (inactive)
inhibition [8]: -7.62% (inactive)

O=C(O)C1CC(=O)N(c2ccc(OCc3ccccc3Cl)cc2)C1 (stereo not given)
viability [1]: 83%
Her2 level [2]: 92.5% (inactive)
viability [3]: 83% (inactive)
viability [4]: 95.9% (inactive)
viability [5]: 90% (inactive)
differential viability (reversal) ([6]; H69AR cells + 2 uM doxorubicin): 8.43% (inactive)
viability [6, 9]: 81.6%
viability [6, 10]: 90%
inhibition [7]: 0% (inactive)
inhibition [8]: 17.8% (inactive)

O=C1CC(N2CCOCC2)C(=O)N1c1ccccc1Cl (stereo not given)
viability [1]: 103%
Her2 level [2]: 87.5% (inactive)
viability [3]: 103% (inactive)
viability [4]: 87.2% (inactive)
viability [5]: 104% (inactive)
differential viability (reversal) ([6]; H69AR cells + 2 uM doxorubicin): 7.5% (inactive)
viability [6, 9]: 96.6%
viability [6, 10]: 104%
inhibition [7]: -6.4% (inactive)
inhibition [8]: -5.24% (inactive)

N=c1c(C(=O)NCc2ccc(F)cc2)cc2c(=O)n3ccccc3nc2n1CCCN1CCOCC1
viability [1]: 95%
Her2 level [2]: 74.5% (inactive)
viability [3]: 95% (inactive)
viability [4]: 82.8% (inactive)
viability [5]: 76.6% (inactive)
differential viability (reversal) ([6]; H69AR cells + 2 uM doxorubicin): -8.96% (inactive)
viability [6, 9]: 85.6%
viability [6, 10]: 76.6%
inhibition [7]: 0.78% (inactive)
inhibition [8]: 10.8% (inactive)

CC(=O)N1CCN(Cc2ccc(Br)s2)CC1
viability [1]: 93.5%
Her2 level [2]: 88% (inactive)
viability [3]: 93.5% (inactive)
viability [4]: 86.3% (inactive)
viability [5]: 99.3% (inactive)
differential viability (reversal) ([6]; H69AR cells + 2 uM doxorubicin): 11.1% (inactive)
viability [6, 9]: 88.3%
viability [6, 10]: 99.3%
inhibition [7]: -3.51% (inactive)
inhibition [8]: -1.31% (inactive)

CCOc1ccccc1NC(=O)CCN1CCN(S(=O)(=O)c2ccc(Br)cc2)CC1
viability [1]: 119%
Her2 level [2]: 87.5% (inactive)
viability [3]: 119% (inactive)
viability [4]: 100% (inactive)
viability [5]: 86.9% (inactive)
differential viability (reversal) ([6]; H69AR cells + 2 uM doxorubicin): 11.2% (inactive)
viability [6, 9]: 75.7%
viability [6, 10]: 86.9%
inhibition [7]: -6.8% (inactive)
inhibition [8]: 1.13% (inactive)

Cc1cccn2cc(-c3ccccc3)nc12
viability [1]: 78%
Her2 level [2]: 77% (inactive)
viability [3]: 78% (inactive)
viability [4]: 79.2% (inactive)
viability [5]: 91.5% (inactive)
differential viability (reversal) ([6]; H69AR cells + 2 uM doxorubicin): 11.1% (inactive)
viability [6, 9]: 80.3%
viability [6, 10]: 91.5%
inhibition [7]: -1.45% (inactive)
inhibition [8]: 2.55% (inactive)

Nc1ccc(-n2c(N)c(C(=O)NCc3ccc4c(c3)OCO4)c3nc4ccccc4nc32)cc1
viability [1]: 72.5%
Her2 level [2]: 66.5% (inactive)
viability [3]: 72.5% (inactive)
viability [4]: 64.6% (inactive)
viability [5]: 55.5% (inactive)
differential viability (reversal) ([6]; H69AR cells + 2 uM doxorubicin): -17.4% (inactive)
viability [6, 9]: 72.9%
viability [6, 10]: 55.5%
inhibition [7]: -1.73% (inactive)
inhibition [8]: 6.61% (inactive)
